Experimental data from different studies.
Compare with care: the assays were run in different laboratories.
DHFR: Dihydrofolate reductase (DHFR, Homo sapiens, UniProt P00374)
HTR2C: 5-hydroxytryptamine receptor 2C (HTR2C, Homo sapiens, UniProt P28335)
FAAH: Fatty-acid amide hydrolase 1 (FAAH, Homo sapiens, UniProt O00519)
HTR2B: 5-hydroxytryptamine receptor 2B (HTR2B, Homo sapiens, UniProt P41595)
TOP2A: DNA topoisomerase 2-alpha (TOP2A, Homo sapiens, UniProt P11388)

| target | test | IC50 [µM] | SMILES |
| --- | --- | --- | --- |
| DHFR | enzyme activity, inhibitor, absorbance | 1.1 | Cc1ccccc1NC(=O)C=Cc1ccc(O)c(O)c1 |
| DHFR | enzyme activity, inhibitor | 18.3 | Cc1cccc(C)c1NC(=S)NN=Cc1ccc(N2CCCCC2)cc1 |
| HTR2C | calcium signal, antagonist | 2.61 | Cc1[nH]c2ccccc2c1C(=O)C(C)N1CCC(c2nccn2C)C1 (stereo not drawn) |
| DHFR | enzyme activity, inhibitor | 13.7 | O=[N+]([O-])c1cccc(NC(=S)NN=Cc2ccc(N3CCCCC3)cc2)c1 |
| FAAH | enzyme activity, inhibitor, fluorescence | 0.016 | O=C(Nc1ccc(-c2cnc3ccccc3c2)cc1)C1CCN(S(=O)(=O)c2ccccc2Cl)CC1 |
| DHFR | enzyme activity, inhibitor, absorbance | 105 | O=C(O)/C=C/c1ccc(O)c(O)c1 |
| Calcium/calmodulin-dependent protein kinase type II subunit alpha (CAMK2A, Homo sapiens, UniProt Q9UQM7) | enzyme activity, inhibitor | 86.1 | O=c1cc(-c2ccc(O)cc2)oc2c([C@@H]3OC[C@H](O)[C@H](O)[C@H]3O)c(O)c([C@@H]3O[C@H](CO)[C@@H](O)[C@H](O)[C@H]3O)c(O)c12 |
| HTR2C | calcium signal, antagonist | 23 | COc1ccccc1CC1CCN(CC(=O)c2cc(C)[nH]c2C)C1 (stereo not drawn) |
| DHFR | enzyme activity, inhibitor, absorbance | 15.4 | O=C(C=Cc1ccc(O)c(O)c1)Oc1ccccc1 |
| FAAH | enzyme activity, inhibitor, fluorescence | 0.0035 | O=C(Nc1ccc(-c2ccc3ccccc3n2)cc1)C1CCN(S(=O)(=O)c2ccccc2Cl)CC1 |
| HTR2B | calcium signal, antagonist | 2.25 | CC1CC2CN(C(C)C(=O)c3c[nH]c4ccccc34)CCN2C1 (stereo not drawn) |
| DHFR | enzyme activity, inhibitor | 20.6 | S=C(NCc1ccc(Cl)cc1)NN=Cc1ccc(N2CCCCC2)cc1 |
| TOP2A | enzyme activity, inhibitor | 13.3 | O=c1nc(SCc2cc(F)cc(C(F)(F)F)c2)nc(SCc2ccc3sccc3c2)[nH]1 |
| HTR2B | calcium signal, antagonist | 3.68 | Cc1[nH]c2ccccc2c1SCCNC(=O)CN1CCC(C)C1 (stereo not drawn) |
| FAAH | enzyme activity, inhibitor, fluorescence | 0.0105 | O=C(Nc1ccc(-c2ccc3cccnc3c2)cc1)C1CCN(S(=O)(=O)c2ccccc2Cl)CC1 |
| HTR2B | calcium signal, antagonist | 0.691 | Cc1cccc(C(CO)N2CCN(Cc3cc(O)ccc3Cl)CC2)c1 (stereo not drawn) |
| DHFR | enzyme activity, inhibitor | 36.3 | S=C(NN=Cc1ccc(N2CCCCC2)cc1)Nc1c(Cl)cccc1Cl |
| DHFR | enzyme activity, inhibitor, absorbance | 0.182 | CC1CCC(C(C)C)C(OC(=O)C=Cc2ccc(O)c(O)c2)C1 (stereo not drawn) |
| DHFR | enzyme activity, inhibitor | 18.4 | S=C(NN=Cc1ccc(N2CCCCC2)cc1)Nc1ccc(Cl)cc1 |
| HTR2B | calcium signal, antagonist | 7.25 | O=C1C(N2CCC(c3cn[nH]n3)C2)CCN1c1cccc(Cl)c1 (stereo not drawn) |
| TOP2A | enzyme activity, inhibitor | 16.3 | O=c1nc(SCc2ccc(C(F)(F)F)cc2)nc(SCc2ccc3sccc3c2)[nH]1 |
| HTR2B | calcium signal, antagonist | 5.36 | Cc1[nH]c2ccccc2c1SCCNC(=O)C1NCCC1C1CC1 (stereo not drawn) |
| DHFR | enzyme activity, inhibitor, absorbance | 13 | O=C(C=Cc1ccc(O)c(O)c1)Oc1cccc2cccnc12 |
| HTR2B | calcium signal, antagonist | 0.586 | Oc1cc(CN2CCN3CCCCC3C2)c2ccccc2c1 (stereo not drawn) |
| DHFR | enzyme activity, inhibitor | 24.6 | Fc1ccc(NC(=S)NN=Cc2ccc(N3CCCCC3)cc2)cc1 |
| DHFR | enzyme activity, inhibitor | > 5 | Nc1nc(N)c(OCCCOc2ccccc2CCC(=O)O)c(-c2ccc(C(F)(F)F)cc2)n1 |
| DHFR | enzyme activity, inhibitor | 15.6 | S=C(NN=Cc1ccc(N2CCCCC2)cc1)Nc1ccccc1 |
| TOP2A | enzyme activity, inhibitor | 36.3 | O=c1nc(SCc2cc(F)cc(C(F)(F)F)c2)nc(SCc2ccc3ncsc3c2)[nH]1 |
| DHFR | enzyme activity, inhibitor | 41.2 | S=C(NN=Cc1ccc(N2CCCCC2)cc1)NC1CCCCC1 |
| TOP2A | enzyme activity, inhibitor | 14.2 | CC(C)c1ccc(CSc2nc(SCc3ccc4sccc4c3)[nH]c(=O)n2)cc1 |
